Common to all, as to format: functional
Experiment [1] relates to Pseudomonas aeruginosa. The experiment is described as follows: Antibacterial activity against Pseudomonas aeruginosa MTCC 1688 after 24 hrs by cup diffusion method. The following applies: MTCC 1688, 24 h.
In experiment [2] the test system is Fusarium oxysporum. Briefly: Antifungal activity against Fusarium oxysporum after 48 hrs by cup diffusion method.
Experiment [3] concerns Fusarium verticillioides. The experiment is described as follows: Antifungal activity against Fusarium moniliforme at 20 ug after 48 hrs by cup diffusion method. The following applies: read-out: IZ. In a few lines: (§1)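 Cup diffusion on 9 cm plates seeded with 1 × 10⁶ cfu of fungi, with spores adjusted to at least 1 × 10⁶ cfu/ml in potato dextrose broth. Compound in DMF was placed in 5 mm agar cups and left 1 h to diffuse. Plates were incubated at 28 °C for 48 h and the inhibition zone read in mm. DMF was the negative control.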

Experiment [4] deals with Pseudomonas aeruginosa. Briefly: Antibacterial activity against Pseudomonas aeruginosa MTCC 1688 at 20 ug after 24 hrs by cup diffusion method. As to conditions: MTCC 1688, 24 h, read-out: IZ. In a few lines: (§2)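 Agar cup diffusion. Plates of sterile medium in 9 cm dishes were seeded with 1 × 10⁵ cfu of bacteria, with the suspension adjusted to at least 1 × 10⁵ cfu/ml in nutrient broth. Compound in DMF was placed in 5 mm cups and pre-diffused for 1 h. Plates were incubated at 37 °C for 24 h and the inhibition zone measured in mm. DMF served as negative control.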

The subject of experiment [5] is Klebsiella pneumoniae. The experiment is described as follows: Antibacterial activity against Klebsiella pneumoniae […] at 20 ug after 24 hrs by cup diffusion method. As to conditions: read-out: IZ. In a few lines:
as §2

Experiment [6] deals with Staphylococcus aureus. Briefly: Antibacterial activity against Staphylococcus aureus MTCC 737 after 24 hrs by cup diffusion method. The following applies: MTCC 737, 24 h.
Experiment [7] has as its system Aspergillus flavus. The experiment is described as follows: Antifungal activity against Aspergillus flavus after 48 hrs by cup diffusion method.
Experiment [8] concerns Escherichia coli. Briefly: Antibacterial activity against Escherichia coli MTCC 443 at 20 ug after 24 hrs by cup diffusion method. The following applies: MTCC 443, 24 h, read-out: IZ. Summed up:
as §2

Experiment [9] relates to Klebsiella pneumoniae. The experiment is described as follows: Antibacterial activity against Klebsiella pneumoniae […] after 24 hrs by cup diffusion method.
Experiment [10] has as its system Fusarium oxysporum. Briefly: Antifungal activity against Fusarium oxysporum at 20 ug after 48 hrs by cup diffusion method. As to conditions: read-out: IZ. In a few lines: as §1
The subject of experiment [11] is Staphylococcus aureus. Briefly: Antibacterial activity against Staphylococcus aureus MTCC 737 at 20 ug after 24 hrs by cup diffusion method. As to conditions: MTCC 737, 24 h, read-out: IZ. Summed up: as §2
Experiment [12] relates to Aspergillus niger. Briefly: Antifungal activity against Aspergillus niger after 48 hrs by cup diffusion method.
Experiment [13] concerns Escherichia coli. The experiment is described as follows: Antibacterial activity against Escherichia coli MTCC 443 after 24 hrs by cup diffusion method. The following applies: MTCC 443, 24 h.
Experiment [14] relates to Aspergillus flavus. The experiment is described as follows: Antifungal activity against Aspergillus flavus at 20 ug after 48 hrs by cup diffusion method. The following applies: read-out: IZ. Summed up:
as §1

The subject of experiment [15] is Aspergillus niger. Briefly: Antifungal activity against Aspergillus niger at 20 ug after 48 hrs by cup diffusion method. The following applies: read-out: IZ. Summed up:
as §1

Experiment [16] concerns Fusarium verticillioides. Briefly: Antifungal activity against Fusarium moniliforme after 48 hrs by cup diffusion method.

The term MIC denotes the lowest concentration that inhibits growth of the organism. Low readings indicate inhibition by little substance, high ones a need for much substance.

The structures appear in SMILES notation. In brackets after ≈: the same amount, converted by molar mass.

Turning to `COc1ccc(C2=NOC(Cc3ccc4c(c3)OCO4)CC2)cc1OC` (stereo not drawn), the MIC against Pseudomonas aeruginosa [1] was 20 µg/mL (≈ 56.3 µM); with Fusarium oxysporum [2], 30 µg/mL (≈ 84.4 µM); in the experiment on Staphylococcus aureus [6], 10 µg/mL (≈ 28.1 µM); in the experiment on Aspergillus flavus [7], 40 µg/mL (≈ 113 µM); in the experiment on Klebsiella pneumoniae [9], 15 µg/mL (≈ 42.2 µM); against Aspergillus niger [12], 40 µg/mL (≈ 113 µM). Further, the values for the MIC against Escherichia coli [13] and with Fusarium verticillioides [16] were 25 µg/mL (≈ 70.3 µM) and 35 µg/mL (≈ 98.5 µM), respectively. Besides, the zone of inhibition at 20 µg/disc with Fusarium verticillioides [3] was 11.2 mm; in the experiment with Pseudomonas aeruginosa [4], 14.1 mm; with Klebsiella pneumoniae [5], 17.5 mm; in the experiment with Escherichia coli [8], 8.12 mm; in the experiment with Fusarium oxysporum [10] it was 15.8 mm; in the experiment on Staphylococcus aureus [11], 16.5 mm. The zone of inhibition at 20 µg/disc is 8.12 mm in the experiment with Aspergillus flavus [14] and 7.75 mm in the experiment on Aspergillus niger [15].
Consider `Cc1ccc(C2=NOC(C#N)CC2)cc1` (stereo not drawn), for which the MIC was found to be 20 µg/mL (≈ 99.9 µM) with Pseudomonas aeruginosa [1]; 25 µg/mL (≈ 125 µM) against Fusarium oxysporum [2]; 15 µg/mL (≈ 74.9 µM) in the experiment on Staphylococcus aureus [6]; 35 µg/mL (≈ 175 µM) against Aspergillus flavus [7]; 20 µg/mL (≈ 99.9 µM) in the experiment on Klebsiella pneumoniae [9]; 40 µg/mL (≈ 200 µM) in the experiment on Aspergillus niger [12]. The MIC with Escherichia coli [13] was determined as 25 µg/mL (≈ 125 µM); with Fusarium verticillioides [16] it was 30 µg/mL (≈ 150 µM). Further, the zone of inhibition at 20 µg/disc was determined as 10.5 mm in the experiment on Fusarium verticillioides [3]; 12.7 mm in the experiment with Pseudomonas aeruginosa [4]; 16.7 mm with Klebsiella pneumoniae [5]; 11.5 mm with Escherichia coli [8]; 13.7 mm in the experiment with Fusarium oxysporum [10]; 23.5 mm with Staphylococcus aureus [11]. For the same compound, the zone of inhibition at 20 µg/disc in the experiment with Aspergillus flavus [14] stood at 7.5 mm; with Aspergillus niger [15], 6.83 mm.
With `CCOC(=O)C1CCC(c2ccc3c(c2)CCC3)=NO1` (stereo not drawn), the MIC was found to be 20 µg/mL (≈ 73.2 µM) against Pseudomonas aeruginosa [1]; 10 µg/mL (≈ 36.6 µM) against Fusarium oxysporum [2]; 20 µg/mL (≈ 73.2 µM) with Staphylococcus aureus [6]; 10 µg/mL (≈ 36.6 µM) against Aspergillus flavus [7]; 25 µg/mL (≈ 91.5 µM) against Klebsiella pneumoniae [9]; 15 µg/mL (≈ 54.9 µM) in the experiment on Aspergillus niger [12]. Further, the MIC in the experiment with Escherichia coli [13] worked out at 30 µg/mL (≈ 110 µM); in the experiment with Fusarium verticillioides [16], 20 µg/mL (≈ 73.2 µM). Further, the zone of inhibition at 20 µg/disc in the experiment with Fusarium verticillioides [3] came to 32.8 mm; in the experiment with Pseudomonas aeruginosa [4], 13.4 mm; with Klebsiella pneumoniae [5], 13.5 mm; in the experiment with Escherichia coli [8], 10.7 mm; in the experiment with Fusarium oxysporum [10], 36.5 mm; in the experiment on Staphylococcus aureus [11] it was 18.7 mm. Further, the zone of inhibition at 20 µg/disc in the experiment with Aspergillus flavus [14] was determined as 28.5 mm; in the experiment on Aspergillus niger [15], 26.7 mm.

For the origin of these results see ChEMBL document CHEMBL1152843, “Synthesis of new series of 5,6-dihydro-4H-1,2-oxazines via hetero Diels-Alder reaction and evaluation of antimicrobial activity” (2009).
